# Laboratory results as given in ChEMBL document CHEMBL1136442, “New anti-malarial peroxides with in vivo potency derived from spongean metabolites” (Bioorg Med Chem Lett, 2003).
# Assays:
# Mus musculus [1] = assay: In vivo anti-malarial activity against Plasmodium berghei
# [2] = Selectivity index was determined; type: functional
# Mus musculus [3] = assay: Survival days of the treated animal to that of control animal at a dose of 10 mg/kg; type: functional
# KB 3-1 = assay: In vitro antimalarial activity against KB 3-1; type: functional, cell-based; conditions: Homo sapiens
# Outline: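 Cytotoxicity was measured by colorimetric MTT assay, with mitomycin C as positive control.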
# Plasmodium falciparum = assay: In vitro anti-malarial activity against Plasmodium falciparum; type: functional, organism-based
# Outline: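 FCR3 strain (cycloguanil-resistant, Gambia) was sorbitol-synchronized and plated at ring stage (0.55% parasitemia, 2% hematocrit). Compound was added from DMSO stock diluted in complete medium (1% DMSO final). After 48 h at 37 °C, proliferation was scored on Giemsa smears, 10,000 erythrocytes per film, in triplicate. Quinine was the reference.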
# Mus musculus [4] = organism: Mus musculus; assay: In vitro anti-malarial activity in mice (Mus musculus) serum after 24 hr; type: functional, organism-based
Compound,ED50 (Mus musculus [1]) [mg/kg],Selectivity index [2],T/C (Mus musculus [3]),IC50 (KB 3-1) [nM],IC50 (Plasmodium falciparum) [nM],IC50 (Mus musculus [4]) [nM]
CCCCCC1(OC)CCC(CC(=O)OC)OO1 (centres undefined),> 30,360,81,–,–,–
C[C@@H]1CC[C@H]2[C@@H](C)C(=O)O[C@@H]3O[C@@]4(C)CC[C@@H]1[C@]32OO4 [ARTEMISININ],5,–,–,–,–,–
CCCCCC1(OC)CCC(CC(=O)N(CC)CC)OO1 (centres undefined),20,27,118,13000,490,–
CCCCCC1(OC)CCC(CC(=O)N(C)C)OO1 (centres undefined),13,13,95,4000,310,–
CCCCCC1(OC)CCC(CC(=O)NCC)OO1 (centres undefined),11,25,125,14000,540,–
CCCCCC1(OC)CCC(CC(=O)O)OO1 (centres undefined),–,–,–,–,–,> 1200
CCCCCC1(OC)CCC(CC(=O)NCCC)OO1 (centres undefined),9.3,39,138,12000,310,–
CCCCCC1(OC)CCC(CC(=O)NC)OO1 (centres undefined),–,10,118,5200,520,–
